Tests used:
[1] = target: T1, Retinoic acid receptor alpha (Mus musculus, UniProt P11416); assay: Dissociation constant for binding to Retinoic acid receptor alpha; format: single protein
T1 sequence (P11416 whole entry): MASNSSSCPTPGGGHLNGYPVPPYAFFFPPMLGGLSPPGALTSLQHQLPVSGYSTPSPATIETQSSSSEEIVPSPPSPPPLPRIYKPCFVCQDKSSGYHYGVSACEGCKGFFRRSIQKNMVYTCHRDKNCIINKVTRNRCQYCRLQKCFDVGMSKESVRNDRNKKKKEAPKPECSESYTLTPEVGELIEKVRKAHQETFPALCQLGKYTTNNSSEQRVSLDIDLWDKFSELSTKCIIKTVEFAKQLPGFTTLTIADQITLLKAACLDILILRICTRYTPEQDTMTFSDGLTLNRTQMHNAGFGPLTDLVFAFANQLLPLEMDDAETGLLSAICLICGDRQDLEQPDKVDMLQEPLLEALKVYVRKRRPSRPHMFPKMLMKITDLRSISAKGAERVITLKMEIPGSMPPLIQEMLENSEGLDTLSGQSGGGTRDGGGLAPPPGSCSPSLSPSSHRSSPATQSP
Procedure, shortened: (§1)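 Competitive binding assays against each receptor subtype, with Kd values taken from competition.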

[2] = target: T2, Retinoic acid receptor beta (Homo sapiens, UniProt P10826); assay: Transcriptional activation of Retinoic acid receptor RAR beta;NA=not active; design: species or system Cercopithecidae
T2 sequence (P10826 whole entry): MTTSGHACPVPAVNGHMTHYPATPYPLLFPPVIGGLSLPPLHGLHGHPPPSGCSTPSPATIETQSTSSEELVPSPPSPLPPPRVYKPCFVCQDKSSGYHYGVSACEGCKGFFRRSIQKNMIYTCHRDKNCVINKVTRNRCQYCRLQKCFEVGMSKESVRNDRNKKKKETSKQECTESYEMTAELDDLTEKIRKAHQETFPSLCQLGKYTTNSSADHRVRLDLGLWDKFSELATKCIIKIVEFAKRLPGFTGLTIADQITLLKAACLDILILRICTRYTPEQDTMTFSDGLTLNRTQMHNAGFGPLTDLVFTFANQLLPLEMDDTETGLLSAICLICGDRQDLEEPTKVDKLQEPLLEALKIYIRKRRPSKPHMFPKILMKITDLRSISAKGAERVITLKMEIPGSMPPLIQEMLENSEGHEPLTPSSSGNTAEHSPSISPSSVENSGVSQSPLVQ
Procedure, shortened: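 CV-1 cells transiently cotransfected with the receptor construct and a reporter gene, with induced transcription measured. Activity is normalized to all-trans RA. EC50 is the concentration giving 50% of maximal observed response, from a single experiment in triplicate.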

[3] = target: T3, Retinoic acid receptor gamma (Mus musculus, UniProt P18911); assay: Dissociation constant for binding to Retinoic acid receptor gamma; procedure, shortened: as §1
T3 sequence (P18911 whole entry): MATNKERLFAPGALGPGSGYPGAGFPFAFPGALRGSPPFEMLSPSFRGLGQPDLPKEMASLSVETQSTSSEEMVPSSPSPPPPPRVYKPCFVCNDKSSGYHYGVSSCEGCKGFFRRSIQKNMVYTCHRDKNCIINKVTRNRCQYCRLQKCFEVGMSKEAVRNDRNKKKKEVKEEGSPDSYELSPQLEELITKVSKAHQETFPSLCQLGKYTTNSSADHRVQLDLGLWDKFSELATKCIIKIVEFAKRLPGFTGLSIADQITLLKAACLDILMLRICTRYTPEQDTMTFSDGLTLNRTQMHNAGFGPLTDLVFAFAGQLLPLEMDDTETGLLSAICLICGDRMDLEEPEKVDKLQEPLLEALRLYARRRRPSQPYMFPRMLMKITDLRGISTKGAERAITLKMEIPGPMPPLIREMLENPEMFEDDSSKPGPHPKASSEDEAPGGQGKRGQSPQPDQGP

[4] = target: T4, Retinoic acid receptor beta (Mus musculus, UniProt P22605); assay: Dissociation constant for binding to Retinoic acid receptor beta; procedure, shortened: as §1
T4 sequence (P22605 whole entry): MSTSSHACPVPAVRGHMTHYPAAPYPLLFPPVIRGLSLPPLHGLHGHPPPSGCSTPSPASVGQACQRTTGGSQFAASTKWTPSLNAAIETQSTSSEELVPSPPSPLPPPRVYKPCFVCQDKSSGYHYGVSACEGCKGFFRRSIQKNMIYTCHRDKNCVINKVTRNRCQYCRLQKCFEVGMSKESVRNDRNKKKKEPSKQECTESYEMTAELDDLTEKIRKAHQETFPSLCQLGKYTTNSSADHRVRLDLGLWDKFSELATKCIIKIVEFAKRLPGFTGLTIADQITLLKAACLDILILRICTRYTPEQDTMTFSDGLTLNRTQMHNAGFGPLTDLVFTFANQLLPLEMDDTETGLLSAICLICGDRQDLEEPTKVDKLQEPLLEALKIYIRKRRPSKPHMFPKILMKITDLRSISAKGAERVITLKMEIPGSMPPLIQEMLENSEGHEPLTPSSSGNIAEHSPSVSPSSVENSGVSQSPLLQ

[5] = target: T5, Retinoic acid receptor RXR-gamma (Mus musculus, UniProt P28705); assay: Dissociation constant for binding to Retinoid X receptor gamma; procedure, shortened: as §1
T5 sequence (P28705 whole entry): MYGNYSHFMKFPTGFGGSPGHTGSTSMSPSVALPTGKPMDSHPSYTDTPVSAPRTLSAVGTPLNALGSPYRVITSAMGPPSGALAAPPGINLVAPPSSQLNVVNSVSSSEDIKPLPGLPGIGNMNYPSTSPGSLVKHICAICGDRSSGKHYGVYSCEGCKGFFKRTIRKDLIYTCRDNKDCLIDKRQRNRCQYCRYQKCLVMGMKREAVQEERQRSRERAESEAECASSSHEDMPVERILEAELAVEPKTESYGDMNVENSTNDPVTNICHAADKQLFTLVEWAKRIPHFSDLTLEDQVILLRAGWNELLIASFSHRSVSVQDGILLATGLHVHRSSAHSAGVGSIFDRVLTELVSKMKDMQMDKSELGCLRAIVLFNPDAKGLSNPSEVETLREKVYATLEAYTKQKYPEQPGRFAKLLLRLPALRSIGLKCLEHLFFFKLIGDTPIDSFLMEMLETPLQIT

Row | SMILES | Kd [1] | EC50 [2] | Kd [3] | Kd [4] | Kd [5]
1 | Cc1cc2c(cc1Sc1ccc(C(=O)O)cn1)C(C)(C)CCC2(C)C |  | Not Active |  |  | 
2 | Cc1cc2c(cc1S(=O)(=O)c1ccc(C(=O)O)cc1)C(C)(C)CCC2(C)C | > 10 µM | Not Active | 10 µM | > 10 µM | 3.99 µM

Second part, the compound after the results:

Row | Kd [1] | EC50 [2] | Kd [3] | Kd [4] | Kd [5] | SMILES
3 | > 10 µM | Not Active | 10 µM | > 10 µM |  | Cc1cc2c(cc1Sc1ccc(C(=O)O)cc1)C(C)(C)CCC2(C)C
4 | 4.08 µM |  | > 10 µM | 4.24 µM |  | CC1(C)CCC(C)(C)c2cc(Sc3ccc(C(=O)O)cc3)ccc21
5 | > 10 µM | Not Active | 10 µM | > 10 µM | > 10 µM | Cc1cc2c(cc1[S+]([O-])c1ccc(C(=O)O)cc1)C(C)(C)CCC2(C)C (stereo not drawn)
6 | 1 µM | Not Active | 1 µM | 1 µM | 1 µM | Cc1cc2c(cc1Sc1ncc(C(=O)O)s1)C(C)(C)CCC2(C)C
